Assay outcomes (PubChem)
Compounds with a hit are over-represented: about 2.3% of the library has one in this group of screens.
TRPC4 inh = blocks the mouse TRPC4 cation channel | 300,000 compounds, 0.39% hits | Q9QUQ5 | AID 2247 | B-score at 10 µM | HEK293 TRPC4beta/mu-opioid, DAMGO-evoked Fluo4 calcium flux; active compounds read low;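 active = B-score over 3 SD under the library average, no early fluorescence shift, positive overall ratio signal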
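Assay system: Stable TRPC4beta/mu-opioid receptor HEK293 cells | Reagent: DAMGO in two steps, submaximal then maximal | Compound dosing: Single concentration per test compound | Signal: Fluo4 Ca2+ flux fluorescence | Evaluation: Per-well B score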
TRPC6 activator = activators of mouse TRPC6 channel. Q61143. HEK293-TRPC6 membrane potential dye fluorescence; active compounds read high. B-score at 10 µM. 310,000 compounds, 0.13% hits;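 active = B-score of the integrated fluorescence ratio above library mean plus 3 SD, and starting fluorescence ratio within library mean plus 5 SD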;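 note: higher score means more depolarization so channel activation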
Target sequence (Q61143 whole entry, looked up): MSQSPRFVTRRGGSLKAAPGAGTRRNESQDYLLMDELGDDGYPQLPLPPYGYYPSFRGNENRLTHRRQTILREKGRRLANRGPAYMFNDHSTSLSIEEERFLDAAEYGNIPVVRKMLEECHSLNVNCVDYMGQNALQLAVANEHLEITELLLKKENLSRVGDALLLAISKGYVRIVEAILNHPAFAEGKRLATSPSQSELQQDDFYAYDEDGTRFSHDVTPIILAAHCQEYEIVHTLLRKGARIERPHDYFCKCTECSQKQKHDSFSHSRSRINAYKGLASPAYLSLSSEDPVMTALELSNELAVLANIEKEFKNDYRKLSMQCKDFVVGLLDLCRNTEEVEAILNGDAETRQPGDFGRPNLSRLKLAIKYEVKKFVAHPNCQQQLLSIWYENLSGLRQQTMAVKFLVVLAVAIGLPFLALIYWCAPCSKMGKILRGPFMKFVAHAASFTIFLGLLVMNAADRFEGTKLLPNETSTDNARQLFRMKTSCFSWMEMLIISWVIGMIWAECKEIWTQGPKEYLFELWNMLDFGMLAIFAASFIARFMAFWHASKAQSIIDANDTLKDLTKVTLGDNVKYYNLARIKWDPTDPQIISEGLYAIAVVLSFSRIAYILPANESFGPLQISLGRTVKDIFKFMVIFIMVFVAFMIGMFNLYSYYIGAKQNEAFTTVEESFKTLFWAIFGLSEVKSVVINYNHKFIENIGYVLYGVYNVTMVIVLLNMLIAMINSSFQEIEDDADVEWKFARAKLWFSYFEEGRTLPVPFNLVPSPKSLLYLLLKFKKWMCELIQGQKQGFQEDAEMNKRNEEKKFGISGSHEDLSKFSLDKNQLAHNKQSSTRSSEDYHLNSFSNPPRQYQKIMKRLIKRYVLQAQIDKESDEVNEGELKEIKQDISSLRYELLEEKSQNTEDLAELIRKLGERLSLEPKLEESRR
TRPC4 potent = allosteric potentiators of mouse TRPC4 channel. HEK293 TRPC4beta/mu-opioid, DAMGO EC20, Fluo-4 Ca2+ flux; active compounds read high. B-score at 10 µM. 310,000 compounds, 0.42% hits. AID 2227;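 active = B-score of calcium response area above 5 SD of library B-scores, with initial fluorescence ratio within 5 SD of library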;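 note: B-score of integrated fluorescence ratio over time as area under calcium response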
TRPC6 inh = inhibitors of mouse TRPC6 channel. Q61143. HEK293-TRPC6, membrane potential dye, ACh-evoked depolarization; active compounds read low. B-score at 10 µM. 310,000 compounds, 1.1% hits. AID 2553;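 active = B-score under library mean minus 3 SD, initial fluorescence not abnormally high, positive integrated signal ratio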;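 note: B-score derived from integrated fluorescence ratio over the kinetic read; more negative B-score means stronger inhibition of depolarization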
TRPC4 act = TRPC4 (mouse) channel activation. HEK293 TRPC4beta/mu-opioid, Fluo4 calcium fluorescence; active compounds read high. Q9QUQ5. 310,000 compounds, 0.49% hits. AID 2237. B-score at 10 µM;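 active = B-score above 5 SD of library B-scores, and initial fluorescence ratio not above library mean plus 5 SD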;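 note: positive B-score marks a calcium rise read as TRPC4 activation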
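System – HEK293 cells stably co-expressing mouse TRPC4beta and mu-opioid receptor · Signal – Fluo4 calcium-sensitive dye fluorescence, kinetic, 1 Hz baseline · Benchmarks – buffer (low) and maximal DAMGO (high) · Read-out – B score of integrated fluorescence ratio per well · Incubation – dye loading 45 min room temperature, 110 s kinetic read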
TRPC4 sel inh 2 = mouse TRPC4 off-target activity of TRPC6 inhibitors, second screen | shares compounds with TRPC6 inh | HEK293 TRPC4/MOR, membrane potential dye fluorescence; channel activated by saturating DAMGO dose | inhibition, % at 10 µM | 920 compounds, 42% hits | AID 2776;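 active = compounds whose fluorescence signal differed from control wells by over 3 SD, either direction, in both duplicate plates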
TRPC4 spec = tests whether TRPC6 inhibitors also affect mouse TRPC4; 920 compounds, 61% hits; activity change, negative = inhibition, % at 10 µM; shares compounds with TRPC6 inh; HEK293 TRPC4/mu-opioid, membrane potential fluorescence;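 active = rise or fall in signal beyond 3 SD of buffer-only wells in both replicate plates, either sign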;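 note: integrated kinetic ratio of fluorescence range over baseline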
HEK293 MPD ctr 2-1 = second check of TRPC6 inhibitor effects in parental HEK293 cells. shares compounds with TRPC6 inh. parental HEK293 membrane potential dye fluorescence; maximal acetylcholine challenge after compound addition. signal change vs control, % at 10 µM. 920 compounds, 31% hits. AID 2779;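 active = membrane potential signal moving either way by over 3 SD of the maximum-effect control, in both duplicate plates, meaning non-specific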
HEK293 MPD ctr-1 = checks TRPC6 inhibitor effects in parental HEK293 cells. 920 compounds, 60% hits. AID 2780. membrane potential signal change, % at 10 µM. shares compounds with TRPC6 inh. parental HEK293 membrane potential dye fluorescence;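 active = membrane potential signal shifting up or down by more than 3 SD of buffer-only wells, on both duplicate plates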
HEK293 MPD ctr-2 = checks TRPC6 modulator effects in parental HEK293 cells. shares compounds with TRPC6 inh. membrane potential dye fluorescence. membrane potential signal change, % at 10 µM. 2,400 compounds, 51% hits;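 active = membrane potential signal moves up or down beyond 5 SD from buffer-only wells, on both duplicate plates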
HEK293 MPD ctr 2-2 = second check of TRPC6 modulator effects in parental HEK293 cells; shares compounds with TRPC6 inh; membrane potential dye fluorescence; after compound, maximal acetylcholine stimulation; inhibition, % at 10 µM; 2,400 compounds, 14% hits; AID 488926;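 active = membrane potential signal drops by more than 5 SD from the mean control signal, in both duplicate plates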;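 note: plate controls were acetylcholine ECmax control wells for no effect and buffer only wells for full effect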
TRPC4 ctr mod = tests whether TRPC6 modulators also affect mouse TRPC4; shares compounds with TRPC6 inh; HEK293 TRPC4/mu-opioid, membrane potential fluorescence; percent change from control (negative = decrease, positive = increase), % at 10 µM; 2,400 compounds, 69% hits; AID 488927;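 active = membrane potential signal moved up or down beyond 5 SD of buffer control wells, in both duplicate plates, actives on both sides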;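 note: plate controls were assay buffer wells for no effect and DAMGO maximal-effect wells for full effect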
TRPC4 ctr inh 2 = second selectivity test of TRPC6 modulators against mouse TRPC4; AID 488928; HEK293 TRPC4/mu-opioid, membrane potential dye fluorescence; stimulated with maximal-effect DAMGO; 2,400 compounds, 55% hits; inhibition, % at 10 µM; shares compounds with TRPC6 inh;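 active = drop in membrane potential signal beyond 5 SD of the control wells in both duplicate plates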;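 note: TRPC4 counter screen for TRPC6 hits run under conditions tuned for TRPC6 not TRPC4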
TRPC6 inh conf = mouse TRPC6 inhibitor confirmation; shares compounds with TRPC6 inh; HEK293-TRPC6, membrane potential dye, ACh-evoked depolarization; inhibition, % at 10 µM; 3,300 compounds, 43% hits;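 active = fluorescence ratio falls more than 5 SD below the full-stimulation control mean, in both duplicate runs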;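 note: integrated fluorescence ratio of peak minus minimum over baseline after agonist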
TRPC6 act conf = confirmation of mouse TRPC6 activators; shares compounds with TRPC6 inh; HEK293-TRPC6 membrane potential dye fluorescence, FDSS; activation, % at 10 µM; 2,800 compounds, 11% hits;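 active = ratio signal rise beyond 5 SD above unstimulated control wells' mean, seen in both duplicate runs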;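 note: plate controls were buffer EC0 wells for no effect and acetylcholine ECmax response for full effect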
* = called active by the depositor; i = inactive; x = no result shown.

SMILES	TRPC4 inh	TRPC6 activator	TRPC4 potent	TRPC6 inh	TRPC4 act	HEK293 MPD ctr-2	HEK293 MPD ctr 2-2	TRPC4 ctr mod	TRPC4 ctr inh 2	TRPC6 inh conf	TRPC6 act conf	others
COCOc1ccc(C=O)c(OCOC)c1	i	i	i	i	i	x	x	x	x	x	x
Cc1cc(N2CCC(C)CC2)nc2cccc(O)c12	-6*	i	i	-8.4*	i	-139%*	i	-30%*	86%*	i	i
OCC1CCCCN1CCNCc1cn[nH]c1-c1cccc2ccccc12 (stereo not given)	i	i	i	i	i	x	x	x	x	x	x
CC(C)N1CC2=C(OC(N)=C(C#N)C2c2cccnc2)/C(=C/c2cccnc2)C1 (stereo not given)	i	i	i	-5*	i	91%*	i	i	i	i	i
OCCNc1nc(Nc2ccc(Br)cc2)nc2ccccc12	i	i	i	-7*	i	x	x	x	x	i	i	TRPC4 sel inh 2=46%*;TRPC4 spec=-20%*;HEK293 MPD ctr 2-1=i;HEK293 MPD ctr-1=-181%*
C=CCOc1cccc(/C=N/NC(=O)CC(=O)NC2CCCCC2)c1	i	i	i	i	i	x	x	x	x	x	x
COCCCN1C(=O)c2ccc(C(=O)Nc3ccc(C)cc3C)cc2C1=O	i	i	i	i	i	x	x	x	x	x	x
COc1ccc(-n2nc(C(N)=O)nc2-c2ccccc2)cc1	i	i	i	-5.8*	i	i	i	i	i	48%*	x
CCOc1ccc(S(=O)(=O)N(CC(=O)NCc2cccnc2)c2ccc(F)cc2)cc1	i	i	i	i	i	x	x	x	x	x	x
COc1cc(CN2CCN(Cc3ccc(SC)cc3)CC2)cc(OC)c1O	i	i	i	i	i	x	x	x	x	x	x
Cc1cc(C)n(-c2nc(SCC(=O)O)c3c4c(sc3n2)COC(C)(C)C4)n1	i	i	i	i	i	x	x	x	x	x	x
COc1ccc(N2CCN(C(c3nnnn3C3CCCC3)C(C)C)CC2)cc1 (stereo not given)	i	i	i	i	i	x	x	x	x	x	x
CN(C)c1ccc(N=Nc2cccc(F)c2)cc1	i	i	i	i	i	x	x	x	x	x	x
CCn1nccc1C(=O)Nc1ccc(C(=O)OC(C)C)cc1	i	i	i	i	i	x	x	x	x	x	x
COc1cccc(C2CC(C(F)(F)F)n3ncc(C(=O)NCC4CCCO4)c3N2)c1 (stereo not given)	i	i	i	-5.6*	i	i	i	i	i	i	i
COc1ccccc1/C=C/C=C1N=C(/C=C/c2ccc(Cl)cc2)OC/1=O	i	i	i	-5.9*	i	554%*	i	32%*	i	i	x
CNCc1ccccc1Sc1ccc(OC)cc1	i	i	i	i	i	x	x	x	x	x	x
Cn1c(/C=N/Nc2nc3ccccc3[nH]2)nc2ccccc21	i	i	i	-9.7*	i	i	i	-10%*	i	i	i
O=C1C2CCCN2C(c2cccs2)N1c1ccc(F)cc1 (stereo not given)	i	i	i	i	i	x	x	x	x	x	x
CCN(CC)CCCNC(=O)c1cc(-c2ccc(Cl)c(Cl)c2)on1	i	i	i	-6.4*	i	149%*	i	26%*	54%*	i	x
CC(=O)C1C(=O)c2c(cccc2[N+](=O)[O-])C1=Nc1ccc(S(N)(=O)=O)cc1 (stereo not given)	i	i	i	-9.7*	i	-250%*	i	-51%*	52%*	i	i
Oc1cccc2ccc(Nc3ccccn3)nc12	i	i	i	-9.1*	i	x	x	x	x	i	i	TRPC4 sel inh 2=i;TRPC4 spec=-15%*;HEK293 MPD ctr 2-1=i;HEK293 MPD ctr-1=-180%*
CCN(CC(=O)Nc1ccccc1C(F)(F)F)C(=O)c1cc(S(=O)(=O)N2CCCCCC2)ccc1OC	i	i	i	i	i	x	x	x	x	x	x
Cc1c(/C=N/Nc2nc3ccccc3[nH]2)c2ccccc2n1C	i	i	i	-15*	i	-192%*	74%*	-40%*	97%*	68%*	i
COc1ccccc1-n1cc(CN2CCN(C3CCCC3)C(CCO)C2)cn1 (stereo not given)	i	i	i	-5.2*	i	i	i	10%*	i	36%*	x
O=C(CNC(=O)c1ccco1)OCC(=O)c1ccc(Br)cc1	i	i	i	-5.3*	i	i	i	i	i	i	i
N=c1c(C(=O)NCC2CCCO2)cc2c(=O)n3ccccc3nc2n1C1CCCCC1 (stereo not given)	i	i	i	-5.4*	i	-100%*	i	-24%*	i	i	i
